The results in this text go back to ChEMBL document CHEMBL1137008, “Cancer preventive agents 9. Betulinic acid derivatives as potent cancer chemopreventive agents” (Bioorg Med Chem Lett, 2009).

Data set [1] in a line: Cytotoxicity against human Raji cells assessed as cell viability at 10 molar ratio after 48 hrs by trypan blue staining method. Type of data set: cell-based. To be noted: read-out: Activity. An outline of the steps:
(§1)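 Raji cells (EBV genome-carrying, Burkitt's lymphoma) grown in RPMI-1640 with 10% FBS; incubated 48 h at 37 °C with 4 mM n-butyric acid, 32 pM TPA and test compound in DMSO at stated compound/TPA molar ratio; viability determined by Trypan blue staining.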

Data set [2] concerns Raji. Description: Inhibition of TPA-induced EBV-early antigen activation in human Raji cells assessed as EA induction at 10 molar ratio after 48 hrs relative to TPA. Type of data set: cell-based. Details: scale not given: the % may be the effect or the level left. Particulars: human gammaherpesvirus 4. An outline of the steps: (§2)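 Raji cells (virus non-producer, spontaneous EA activation <0.1%) incubated 48 h at 37 °C with 4 mM n-butyric acid plus 32 pM TPA and compound in DMSO; smears stained by indirect immunofluorescence with NPC patient EBV-EA-positive serum, ≥500 cells counted; EA-positive cells expressed relative to butyrate+TPA control (100%); triplicates; IC50 as mol ratio to 32 pmol TPA.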

Data set [3] in a line: Cytotoxicity against human Raji cells assessed as cell viability at 100 molar ratio after 48 hrs by trypan blue staining method. Particulars: read-out: Activity. Type of data set: cell-based. An outline of the steps: as §1
Data set [4] has as its system Raji. The experiment in a line: Inhibition of TPA-induced EBV-early antigen activation in human Raji cells assessed as EA induction at 1000 molar ratio after 48 hrs relative to TPA. Type of data set: cell-based. Particulars: human gammaherpesvirus 4. Also on record: scale not given: the % may be the effect or the level left. An outline of the steps: as §2
In data set [5] the test system is Raji. The experiment in a line: Inhibition of TPA-induced EBV-early antigen activation in human Raji cells assessed as EA induction at 100 molar ratio after 48 hrs relative to TPA. Type of data set: cell-based. Also on record: scale not given: the % may be the effect or the level left. Particulars: human gammaherpesvirus 4. An outline of the steps:
as §2

Data set [6] is described as follows: Inhibition of TPA-induced EBV-early antigen activation in human Raji cells assessed as EA induction after 48 hrs relative to TPA. Type of data set: cell-based, human gammaherpesvirus 4. An outline of the steps:
as §2

The test system of data set [7] is Raji. The experiment in a line: Inhibition of TPA-induced EBV-early antigen activation in human Raji cells assessed as EA induction at 500 molar ratio after 48 hrs relative to TPA. Type of data set: cell-based. To be noted: human gammaherpesvirus 4. Also on record: scale not given: the % may be the effect or the level left. In short, it runs like this:
as §2

The nature of data set [8]: Cytotoxicity against human Raji cells assessed as cell viability at 500 molar ratio after 48 hrs by trypan blue staining method. Type of data set: cell-based. To be noted: read-out: Activity. In short, it runs like this:
as §1

Data set [9] in a line: Cytotoxicity against human Raji cells assessed as cell viability at 1000 molar ratio after 48 hrs by trypan blue staining method. Type of data set: cell-based. Particulars: read-out: Activity. An outline of the steps:
as §1

Consider `C=C(C)[C@@H]1CC[C@]2(C(=O)O)CC[C@]3(C)[C@H](CC[C@@H]4[C@@]5(C)[C@@H](C(=O)O)[C@H](O)C(C)(C)[C@@H]5CC[C@]43C)[C@@H]12` [CEANOTHIC ACID], for which the viability at 48 h, 10 molar ratio in [1] was > 80%. In addition, the Activity amounted to 100% in [2], 8.5% in data set [4], 72.1% in data set [5] and 35.7% in data set [7]. For the same compound, in data set [3], the viability at 48 h, 100 molar ratio was > 80%. In addition, the IC50 in data set [6] is on record as 400 molar ratio. Also, in data set [8], the viability at 48 h, 500 molar ratio was > 80%. Further, the viability at 48 h, 1000 molar ratio in data set [9] was found to be 60%.

Take `C=C(C)[C@@H]1CC[C@]2(C(=O)O)CC[C@]3(C)[C@H](CC[C@@H]4[C@@]5(C)[C@@H](C(=O)O)[C@H](OC(=O)CC(C)(C)C(=O)O)C(C)(C)[C@@H]5CC[C@]43C)[C@@H]12`: the viability at 48 h, 10 molar ratio in data set [1] was > 80%. For the same compound, the Activity in [2] came to 93.8%; in [4], 5.1%; in data set [5], 72%; in data set [7], 35%. The viability at 48 h, 100 molar ratio in [3] was > 80%. The IC50 in [6] came out at 349 molar ratio. Also, the viability at 48 h, 500 molar ratio in [8] is > 80%. The viability at 48 h, 1000 molar ratio in data set [9] amounted to 60%.

Take `C=C(C)[C@@H]1CC[C@]2(C(=O)O)CC[C@]3(C)[C@H](CC[C@@H]4[C@@]5(C)CC[C@H](OC(=O)CCCCCCC/C=C\C/C=C\C/C=C\CC)C(C)(C)[C@@H]5CC[C@]43C)[C@@H]12`: the viability at 48 h, 10 molar ratio in data set [1] was > 80%. Besides, the Activity in [2] is 97%; in data set [4], 10.9%; in data set [5], 77.8%; in [7], 43.3%. For the same compound, the viability at 48 h, 100 molar ratio in [3] was > 80%. In addition, the IC50 in [6] is 445 molar ratio. For the same compound, in data set [8], the viability at 48 h, 500 molar ratio is > 80%. The viability at 48 h, 1000 molar ratio in data set [9] turned out to be 60%.

`C=C(C)[C@@H]1CC[C@]2(C(=O)O)CC[C@]3(C)[C@H](CC[C@@H]4[C@@]5(C)CC[C@H](OC(=O)CCCCCCC/C=C\C/C=C\CCCCC)C(C)(C)[C@@H]5CC[C@]43C)[C@@H]12`: the viability at 48 h, 10 molar ratio in data set [1] was > 80%. Moreover, the Activity in data set [2] came to 94.8%; in [4], 7.3%; in data set [5], 75.9%; in data set [7], 37.9%. In addition, the viability at 48 h, 100 molar ratio in data set [3] is > 80%. Also, in data set [6], the IC50 amounted to 390 molar ratio. Further, the viability at 48 h, 500 molar ratio in [8] was > 80%. Moreover, in data set [9], the viability at 48 h, 1000 molar ratio came to 60%.

`C=C(C)[C@@H]1CC[C@]2(C(=O)O)CC[C@]3(C)[C@H](CC[C@@H]4[C@@]5(C)CC[C@H](OC(=O)CC/C=C\C/C=C\C/C=C\C/C=C\C/C=C\C/C=C\CC)C(C)(C)[C@@H]5CC[C@]43C)[C@@H]12`: the viability at 48 h, 10 molar ratio in data set [1] was > 80%. Further, the Activity in data set [2] amounted to 100%; in data set [4], 17%; in data set [5], 83.2%; in [7], 53.8%. Moreover, the viability at 48 h, 100 molar ratio in data set [3] is > 80%. Further, the IC50 in data set [6] amounted to 546 molar ratio. In addition, in data set [8], the viability at 48 h, 500 molar ratio was > 80%. Further, the viability at 48 h, 1000 molar ratio in data set [9] is 60%.

As to `COc1cc(/C=C/C(=O)CC(=O)/C=C/c2ccc(O)c(OC)c2)ccc1O` [CURCUMIN], in data set [1], the viability at 48 h, 10 molar ratio is > 80%. The Activity in data set [2] was 100%; in data set [4], 0%; in data set [5] it was 81.7%; in data set [7], 22.8%. Further, the viability at 48 h, 100 molar ratio in data set [3] was > 80%. For the same compound, in [6], the IC50 was 341 molar ratio. Further, the viability at 48 h, 500 molar ratio in [8] is > 80%. Further, in [9], the viability at 48 h, 1000 molar ratio was found to be 60%.
